Assay [1] in a line: DPPH radical scavenging capacity. Particulars: TEAC units; X = EO or compound. In outline:
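DPPH radical scavenging by essential oils and individual components, by a published method, in triplicate. Values are expressed as μmol TE/mL EO and given as mean ± SD, with ANOVA/Tukey's HSD at p < 0.05.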
For orientation: The DPPH test is a chemical assay of radical scavenging.

Assay [2] can be described thus: Thiobarbituric acid reactive substances. Particulars: for TBARS: BHTE units, X = EO or compound. An outline of the steps: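 TBARS formation by oxidation measured in soybean lecithin homogenate as lipid-rich medium, by a published method, in triplicate. Values are expressed as μmol BHTE/mL EO, mean ± SD, with ANOVA/Tukey's HSD (p < 0.05).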
A further assay is described as follows: Reducing power. Particulars: AAE units; X = EO or compound. An outline of the steps:
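Reduction of potassium ferricyanide by the oils and individual components, by a published method, in triplicate. Results are reported as ascorbic acid equivalents per volume of EO, mean ± SD, with ANOVA/Tukey's HSD (p < 0.05).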

A short description of the next assay: Chelating power. Particulars: for ChP: EDTAE units, X = EO or compound. In outline: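 Ferrous ion chelation by essential oils and their major components, by a published method, in triplicate. Results are expressed as EDTA equivalents per volume of EO, mean ± SD, with ANOVA/Tukey's HSD (p < 0.05).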
Assay [3] can be described thus: ABTS radical cation bleaching assay. The note with it: TEAC units; X = EO or compound. An outline of the steps: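 ABTS radical cation (ABTS•+) bleaching by essential oils and their individual components, run in triplicate by a published method. Results are given as mean ± SD, compared by ANOVA with Tukey's HSD (p < 0.05).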
A short description of assay [4]: Oxygen radical absorption capacity. Particulars: TEAC units; X = EO or compound. An outline of the steps:
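Peroxyl radical (ROO) scavenging by the oils and individual components, following a published ORAC method, in triplicate. Data are mean ± SD, with significance by ANOVA/Tukey's HSD (p < 0.05).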

With `CC12CCC(CC1)C(C)(C)O2` [1,8-Cineole], the DPPH entry in assay [1] was “N/D (Activity lower than 0.05 units at a maximum assay concentration of 100 mM)”. The TBARS entry in assay [2] is on record as “N/D (Activity lower than 0.05 units at a maximum assay concentration of 100 mM)”. In the assay “Reducing power”, the RdP entry was “N/D (Activity lower than 0.05 units at a maximum assay concentration of 100 mM)”. In addition, in “Chelating power”, the ChP is given as 6.7 ± 0.4 μmol EDTAE/mL X. Besides, the ABTS in assay [3] turned out to be 0.2 ± 0.0 μmol TE/mL X. The ORAC entry in assay [4] was “N/D (Activity lower than 0.05 units at a maximum assay concentration of 100 mM)”.
As for `CC1(C)C2CCC1(C)C(O)C2` (stereo not drawn) [Borneol], the DPPH entry in assay [1] is given as “N/D (Activity lower than 0.05 units at a maximum assay concentration of 100 mM)”. In addition, the TBARS result in assay [2] is reported as “N/D (Activity lower than 0.05 units at a maximum assay concentration of 100 mM)”. Besides, the RdP result in the assay “Reducing power” is “N/D (Activity lower than 0.05 units at a maximum assay concentration of 100 mM)”. The ChP entry in “Chelating power” is on record as “N/D (Activity lower than 0.05 units at a maximum assay concentration of 100 mM)”. The ABTS entry in assay [3] was “N/D (Activity lower than 0.05 units at a maximum assay concentration of 100 mM)”. Moreover, the ORAC result in assay [4] was “N/D (Activity lower than 0.05 units at a maximum assay concentration of 100 mM)”.
As for `C=C1C2CCC(C2)C1(C)C` (stereo not drawn) [Camphene], the DPPH entry in assay [1] is listed as “N/D (Activity lower than 0.05 units at a maximum assay concentration of 100 mM)”. Also, the TBARS result in assay [2] is “N/D (Activity lower than 0.05 units at a maximum assay concentration of 100 mM)”. The molecule further displayed a RdP in “Reducing power” of 3238.9 ± 157.4 μmol AAE/L X. This molecule also returned a ChP in “Chelating power” of 9.9 ± 0.7 μmol EDTAE/mL X. For the same molecule, in assay [3], the ABTS is reported as 0.8 ± 0.0 μmol TE/mL X. In addition, in assay [4], the ORAC entry is “N/D (Activity lower than 0.05 units at a maximum assay concentration of 100 mM)”.
In assay [1], `Cc1ccc(C(C)C)cc1O` [Carvacrol] came in with a DPPH of 34.9 ± 2.5 μmol TE/mL X. Besides, the TBARS in assay [2] amounted to 600.7 ± 102.2 μmol BHTE/mL X. The same molecule displayed a RdP in the assay “Reducing power” of 3239.6 ± 143.0 μmol AAE/L X. The ChP result in the assay “Chelating power” is given as “N/D (Activity lower than 0.05 units at a maximum assay concentration of 100 mM)”. In assay [3], this molecule yielded an ABTS of 7804.4 ± 268.1 μmol TE/mL X. In assay [4], this molecule showed an ORAC of 2.8 ± 0.1 μmol TE/μL X.
Turning to `C=CC(=C)CCC=C(C)C` [Myrcene], the DPPH result in assay [1] is reported as “N/D (Activity lower than 0.05 units at a maximum assay concentration of 100 mM)”. In assay [2], the TBARS entry is listed as “N/D (Activity lower than 0.05 units at a maximum assay concentration of 100 mM)”. The RdP entry in the assay “Reducing power” was “N/D (Activity lower than 0.05 units at a maximum assay concentration of 100 mM)”. The same molecule registered a ChP in the assay “Chelating power” of 14.4 ± 1.0 μmol EDTAE/mL X. In addition, the ABTS entry in assay [3] is “N/D (Activity lower than 0.05 units at a maximum assay concentration of 100 mM)”. Further, the ORAC entry in assay [4] is reported as “N/D (Activity lower than 0.05 units at a maximum assay concentration of 100 mM)”.
As to `CC(C)C12CCC(C)(O)C1C2` (stereo not drawn) [Sabinene hydrate], the DPPH result in assay [1] is on record as “N/D (Activity lower than 0.05 units at a maximum assay concentration of 100 mM)”. This molecule had a TBARS in assay [2] of 97.2 ± 4.2 μmol BHTE/mL X. Besides, in “Reducing power”, the RdP result is on record as “N/D (Activity lower than 0.05 units at a maximum assay concentration of 100 mM)”. In the assay “Chelating power”, this molecule gave a ChP of 44.9 ± 3.7 μmol EDTAE/mL X. This molecule showed an ABTS in assay [3] of 3.2 ± 0.2 μmol TE/mL X. The same molecule came in with an ORAC in assay [4] of 0.3 ± 0.0 μmol TE/μL X.
`CC1=CCC(O)(C(C)C)CC1` (stereo not drawn) [Terpinen-4-ol] had a DPPH in assay [1] of 0.3 ± 0.0 μmol TE/mL X. In assay [2], the TBARS was determined as 50.2 ± 10.6 μmol BHTE/mL X. In “Reducing power”, the RdP entry is recorded as “N/D (Activity lower than 0.05 units at a maximum assay concentration of 100 mM)”. Besides, the ChP in “Chelating power” is recorded as 10.3 ± 0.7 μmol EDTAE/mL X. Further, the ABTS in assay [3] was found to be 1.8 ± 0.1 μmol TE/mL X. The ORAC in assay [4] stood at 2.2 ± 0.1 μmol TE/μL X.
Take `C=CC(C)(CCC=C(C)C)OC(C)=O` (stereo not drawn) [linalyl acetate]: the DPPH result in assay [1] is given as “N/D (Activity lower than 0.05 units at a maximum assay concentration of 100 mM)”. The TBARS in assay [2] amounted to 19.6 ± 0.6 μmol BHTE/mL X. In the assay “Reducing power”, the RdP result is recorded as “N/D (Activity lower than 0.05 units at a maximum assay concentration of 100 mM)”. In the assay “Chelating power”, the “Chelating power (ChP), result in words” value is listed as “high ChP” and the ChP is on record as 125.7 ± 9.4 μmol EDTAE/mL X. In addition, the ABTS in assay [3] is 0.3 ± 0.0 μmol TE/mL X. For the same molecule, the ORAC in assay [4] turned out to be 1.0 ± 0.1 μmol TE/μL X.
In turn, `CC1=CCC2CC1C2(C)C` (stereo not drawn) [α-Pinene] had a DPPH in assay [1] of 0.1 ± 0.0 μmol TE/mL X. Further, the TBARS in assay [2] was 16.3 ± 0.5 μmol BHTE/mL X. For the same molecule, the RdP result in “Reducing power” is given as “N/D (Activity lower than 0.05 units at a maximum assay concentration of 100 mM)”. In the assay “Chelating power”, this molecule had a ChP of 104.8 ± 7.0 μmol EDTAE/mL X. The ABTS entry in assay [3] is given as “N/D (Activity lower than 0.05 units at a maximum assay concentration of 100 mM)”. For the same molecule, in assay [4], the ORAC came to 0.2 ± 0.0 μmol TE/μL X.
`CC1=CC[C@@H](C(C)(C)O)CC1` [α-Terpineol]: the DPPH entry in assay [1] was “N/D (Activity lower than 0.05 units at a maximum assay concentration of 100 mM)”. Besides, the TBARS in assay [2] turned out to be 15.6 ± 0.5 μmol BHTE/mL X. In addition, the RdP result in “Reducing power” is “N/D (Activity lower than 0.05 units at a maximum assay concentration of 100 mM)”. The molecule further gave a ChP in the assay “Chelating power” of 29.9 ± 1.9 μmol EDTAE/mL X. Besides, the ABTS in assay [3] worked out at 1.1 ± 0.1 μmol TE/mL X. In assay [4], this molecule displayed an ORAC of 1.9 ± 0.1 μmol TE/μL X.
In the case of `CC1=CC=C(C(C)C)CC1` [α-terpinene], the DPPH in assay [1] is 1.7 ± 0.1 μmol TE/mL X. Besides, in assay [2], the TBARS entry is listed as “N/D (Activity lower than 0.05 units at a maximum assay concentration of 100 mM)”. Further, the RdP in “Reducing power” was 11,531.4 ± 637.1 μmol AAE/L X. Also, in “Chelating power”, the “Chelating power (ChP), result in words” value is given as “high chelating activity” and the ChP amounted to 385.6 ± 29.0 μmol EDTAE/mL X. Besides, the ABTS in assay [3] worked out at 24.6 ± 1.2 μmol TE/mL X. Besides, in assay [4], the ORAC was found to be 0.4 ± 0.0 μmol TE/μL X.
`C=C1CC/C=C(\C)CC[C@@H]2[C@@H]1CC2(C)C` [β-Caryophyllene]: the DPPH result in assay [1] is reported as “N/D (Activity lower than 0.05 units at a maximum assay concentration of 100 mM)”. In assay [2], the TBARS is 76.5 ± 3.4 μmol BHTE/mL X. In the assay “Reducing power”, the RdP entry is recorded as “N/D (Activity lower than 0.05 units at a maximum assay concentration of 100 mM)”. The same molecule had a ChP in “Chelating power” of 31.6 ± 2.2 μmol EDTAE/mL X. In addition, the ABTS entry in assay [3] was “N/D (Activity lower than 0.05 units at a maximum assay concentration of 100 mM)”. In assay [4], this molecule gave an ORAC of 1.7 ± 0.1 μmol TE/μL X.
Consider `C=C1CCC2CC1C2(C)C` (stereo not drawn) [β-Pinene], for which, in assay [1], the DPPH is recorded as 0.1 ± 0.0 μmol TE/mL X. The molecule also gave a TBARS in assay [2] of 28.9 ± 1.9 μmol BHTE/mL X. Also, in the assay “Reducing power”, the RdP result is given as “N/D (Activity lower than 0.05 units at a maximum assay concentration of 100 mM)”. In the assay “Chelating power”, this molecule yielded a ChP of 11.7 ± 0.7 μmol EDTAE/mL X. Further, in assay [3], the ABTS was found to be 0.7 ± 0.0 μmol TE/mL X. For the same molecule, in assay [4], the ORAC entry is reported as “N/D (Activity lower than 0.05 units at a maximum assay concentration of 100 mM)”.
Consider `CC1=CCC(C(C)C)=CC1` [γ-terpinene], for which the DPPH in assay [1] is on record as 2.1 ± 0.1 μmol TE/mL X. In assay [2], the “TBARS antioxidant activity, result in words” value is “strong TBARS antioxidant activity” and the TBARS came to 273.2 ± 24.4 μmol BHTE/mL X. This molecule also returned a RdP in “Reducing power” of 1990.6 ± 160.2 μmol AAE/L X. In “Chelating power”, this molecule had a ChP of 2.0 ± 0.1 μmol EDTAE/mL X. Also, in assay [3], the ABTS was determined as 15.6 ± 0.7 μmol TE/mL X. Moreover, the ORAC in assay [4] was found to be 1.1 ± 0.1 μmol TE/μL X.

Values taken from article PMC9322249 (Journal of Food and Drug Analysis, 2017).
